Here are results for nine compounds from publication PMC5991896 (Biochimie Open, 2017).

In the assay the target is T1, fucolectin-related protein (FRP) (Streptococcus pneumoniae, UniProt A0A0H2US34).
T1 sequence (A0A0H2US34 1-1038): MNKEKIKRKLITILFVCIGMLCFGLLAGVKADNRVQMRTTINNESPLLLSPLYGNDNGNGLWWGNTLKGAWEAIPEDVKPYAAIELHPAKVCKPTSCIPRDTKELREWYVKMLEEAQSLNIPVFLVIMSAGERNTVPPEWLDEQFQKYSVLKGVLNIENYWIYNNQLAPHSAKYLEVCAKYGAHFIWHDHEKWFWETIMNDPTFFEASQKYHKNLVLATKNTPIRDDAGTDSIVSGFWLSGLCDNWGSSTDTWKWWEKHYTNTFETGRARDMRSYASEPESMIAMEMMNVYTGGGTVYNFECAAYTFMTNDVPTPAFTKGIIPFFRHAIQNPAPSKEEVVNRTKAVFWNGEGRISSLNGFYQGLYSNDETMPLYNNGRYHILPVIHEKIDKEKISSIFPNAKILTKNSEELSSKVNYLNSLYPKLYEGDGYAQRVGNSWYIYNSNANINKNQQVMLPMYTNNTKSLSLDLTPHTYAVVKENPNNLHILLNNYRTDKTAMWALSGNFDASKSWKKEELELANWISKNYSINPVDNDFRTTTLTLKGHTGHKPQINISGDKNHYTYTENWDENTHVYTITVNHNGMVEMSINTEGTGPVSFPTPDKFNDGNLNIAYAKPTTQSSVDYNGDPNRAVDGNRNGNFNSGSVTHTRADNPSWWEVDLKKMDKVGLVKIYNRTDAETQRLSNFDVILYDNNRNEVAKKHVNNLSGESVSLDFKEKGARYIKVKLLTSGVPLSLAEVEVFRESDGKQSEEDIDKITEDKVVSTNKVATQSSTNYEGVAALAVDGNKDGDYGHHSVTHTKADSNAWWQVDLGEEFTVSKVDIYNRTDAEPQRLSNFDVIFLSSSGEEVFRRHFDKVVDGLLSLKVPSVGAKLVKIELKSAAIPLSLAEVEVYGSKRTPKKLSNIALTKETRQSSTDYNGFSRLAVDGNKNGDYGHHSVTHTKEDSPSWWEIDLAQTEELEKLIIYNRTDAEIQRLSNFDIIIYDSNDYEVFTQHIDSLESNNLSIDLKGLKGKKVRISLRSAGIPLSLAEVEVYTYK
In words: enzyme-linked lectinosorbent inhibition assay. The format is binding. The following applies: TBS-T pH 7.35, 20 °C; no metal needed; ratio from amounts giving 50% inhibition. In short, it runs like this:
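Recombinant SP2159 FRP expressed in E. coli and biotinylated. Wells coated at 4 °C with 10 μg human ovarian cyst phenol-insoluble glycoprotein bearing H Fucα1→2Gal and Fucα1→3/4GlcNAc glycotopes. Twofold serially diluted saccharide was mixed with an equal volume of fixed FRP for 1 h at 20 °C. TBS-T served as diluent and wash. The nmole/well giving 50% inhibition versus no inhibitor was read from the inhibition curve.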

Consider `C[C@@H]1O[C@H](Oc2ccc([N+](=O)[O-])cc2)[C@@H](O)[C@H](O)[C@@H]1O` [compound 1, p-Nitrophenyl-β-LFuc], for which the “Molar Relative Potency / LFuc as 1.0” value is listed as 69.1 relative to LFuc = 1.0.

Take `C[C@@H]1O[C@@H](Oc2ccc([N+](=O)[O-])cc2)[C@@H](O)[C@H](O)[C@@H]1O` [compound 2, p-Nitrophenyl-α-LFuc]: the “Molar Relative Potency / LFuc as 1.0” value was 34.5 relative to LFuc = 1.0.

Consider `CO[C@H]1O[C@@H](C)[C@@H](O)[C@@H](O)[C@@H]1O` [compound 3, Methyl-β-LFuc], for which the “Molar Relative Potency / LFuc as 1.0” value is given as 21.9 relative to LFuc = 1.0.

In the case of `C[C@@H]1O[C@@H](O[C@H]2[C@H](O[C@H]3[C@H](O[C@@H]4O[C@@H](C)[C@@H](O)[C@@H](O)[C@@H]4O)[C@@H](O)C(O)O[C@@H]3CO)O[C@H](CO)[C@H](O)[C@@H]2O)[C@@H](O)[C@H](O)[C@@H]1O` (stereo partly drawn) [compound 4, LFucα1→2Galβ1→4[LFucα1→3]Glc], the “Molar Relative Potency / LFuc as 1.0” value was 5.7 relative to LFuc = 1.0.

For the compound `CO[C@@H]1O[C@@H](C)[C@@H](O)[C@@H](O)[C@@H]1O` [compound 5, Methyl-α-LFuc], the “Molar Relative Potency / LFuc as 1.0” value is on record as 4.4 relative to LFuc = 1.0.

For the compound `OC[C@@H]1OC(O)[C@@H](O)[C@H](O)[C@@H]1O` (stereo partly drawn) [compound 6, LGal], the “Molar Relative Potency / LFuc as 1.0” value is on record as 4.4 relative to LFuc = 1.0.

Turning to `CC(=O)N[C@H]1[C@H](O[C@H]2[C@@H](O)[C@@H](CO)O[C@@H](O[C@H]3[C@H](O)[C@@H](O)C(O)O[C@@H]3CO)[C@@H]2O)O[C@H](CO)[C@@H](O[C@@H]2O[C@@H](C)[C@@H](O)[C@@H](O)[C@@H]2O)[C@@H]1O[C@@H]1O[C@H](CO)[C@H](O)[C@H](O)[C@H]1O[C@@H]1O[C@@H](C)[C@@H](O)[C@@H](O)[C@@H]1O` (stereo partly drawn) [compound 7, LFucα1→2Galβ1→3[LFucα1→4]GlcNAcβ1→3Gal β1→4Glc], the “Molar Relative Potency / LFuc as 1.0” value is 1.8 relative to LFuc = 1.0.

In the case of `C[C@@H]1O[C@@H](O[C@H]2C(O)O[C@H](CO)[C@H](O)[C@@H]2O)[C@@H](O)[C@H](O)[C@@H]1O` (stereo partly drawn) [compound 9, LFucα1→2Gal], the “Molar Relative Potency / LFuc as 1.0” value is reported as 0.7 relative to LFuc = 1.0.

Take `OC1OC[C@@H](O)[C@@H](O)[C@@H]1O` (stereo partly drawn) [compound 10, DAra]: the “Molar Relative Potency / LFuc as 1.0” value is 0.09 relative to LFuc = 1.0.
